The values below come from ChEMBL document CHEMBL3272093, “Antibacterial halogenoacetyl derivatives of amino acids and simple peptides” (1977).

In brackets after ≈: the same amount, converted by molar mass. Activity calls are given as the source filed them.

One assay concerns Staphylococcus aureus. Put plainly: Antibacterial activity against Staphylococcus aureus assessed as inhibition of growth after 18 hrs by broth culture method. The format is functional. In outline:
(§1)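 Broth dilution in 0.5 mL Sensitivity Test Broth, inoculated with 0.2 mL of a 10^-4 dilution of an 18-h broth culture. MIC read after 18-h incubation as the lowest concentration preventing growth.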

The test system of the next assay is Escherichia coli. Put plainly: Antibacterial activity against Escherichia coli assessed as inhibition of growth after 18 hrs by broth culture method. The format is functional. In outline: as §1
In assay [1] the target is D-alanyl-D-alanine carboxypeptidase (Streptomyces sp. R61) (UniProt P15555). Put plainly: Inhibition of Streptomyces R61 DD-carboxypeptidase using Ac2-L-Lys-D-Ala-D-Ala as substrate at 10 to 100 ug/ml. In outline: (§2)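 Enzymes tested for release of D-alanine, measured with D-amino acid oxidase. Compounds assayed at 10 and 100 μg/mL. Substrates: Ac2-L-Lys-D-Ala-D-Ala for the Streptomyces R61 enzyme; UDP-N-acetylmuramyl-L-alanyl-meso-diaminopimeloyl-D-alanyl-D-alanine for the B. stearothermophilus and S. typhimurium enzymes.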

The target of assay [2] is T1, D-alanyl-D-alanine carboxypeptidase DacA (Geobacillus stearothermophilus) (UniProt Q05523).
T1 sequence (whole entry): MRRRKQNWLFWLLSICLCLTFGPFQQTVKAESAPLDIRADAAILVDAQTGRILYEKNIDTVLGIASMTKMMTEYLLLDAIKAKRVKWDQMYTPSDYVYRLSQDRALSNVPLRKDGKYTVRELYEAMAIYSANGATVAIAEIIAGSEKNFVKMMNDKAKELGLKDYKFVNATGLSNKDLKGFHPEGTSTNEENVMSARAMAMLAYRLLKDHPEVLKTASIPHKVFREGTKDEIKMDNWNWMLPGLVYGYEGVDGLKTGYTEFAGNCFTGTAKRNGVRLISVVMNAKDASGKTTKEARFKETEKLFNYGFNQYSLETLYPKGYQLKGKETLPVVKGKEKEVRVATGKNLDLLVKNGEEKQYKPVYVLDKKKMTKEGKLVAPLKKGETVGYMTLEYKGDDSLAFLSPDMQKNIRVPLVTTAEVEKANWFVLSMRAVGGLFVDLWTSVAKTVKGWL
In words: Inhibition of Bacillus stearothermophilus DD-carboxypeptidase using UDP-N-acetylmuramyl-L-alanyl-meso-diaminopimeloyl-D-alanyl-D-alanine as substrate at 10 to 100 ug/ml. In outline: as §2

The subject of assay [3] is Salmonella enterica subsp. enterica serovar Typhimurium. Put plainly: Inhibition of Salmonella typhimurium DD-carboxypeptidase using UDP-N-acetylmuramyl-L-alanyl-meso-diaminopimeloyl-D-alanyl-D-alanine as substrate at 10 to 100 ug/ml. The method in brief: as §2

Chain of D-alanyl-D-alanine carboxypeptidase (Streptomyces sp. R61) (P15555 whole entry): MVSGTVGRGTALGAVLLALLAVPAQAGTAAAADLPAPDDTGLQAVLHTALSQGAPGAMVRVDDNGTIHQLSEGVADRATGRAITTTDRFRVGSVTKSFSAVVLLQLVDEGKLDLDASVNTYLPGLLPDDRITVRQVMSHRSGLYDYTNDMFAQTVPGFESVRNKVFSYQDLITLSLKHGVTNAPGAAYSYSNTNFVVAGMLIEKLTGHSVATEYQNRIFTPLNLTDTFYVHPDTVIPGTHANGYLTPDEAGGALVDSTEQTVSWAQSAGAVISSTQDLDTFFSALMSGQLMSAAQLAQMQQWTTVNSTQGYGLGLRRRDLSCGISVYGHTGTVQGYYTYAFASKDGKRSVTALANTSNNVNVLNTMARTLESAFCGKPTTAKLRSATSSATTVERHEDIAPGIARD

A word on the MIC: it is the smallest concentration in the dilution series that meets the test's criterion for growth inhibition. `O=C(CI)NCCCC(=O)OCc1ccccc1`: the minimal inhibitory concentration (MIC) with Staphylococcus aureus worked out at 7.5 µg/mL (≈ 20.8 µM); in the assay on Escherichia coli, 250 µg/mL (≈ 692 µM). Moreover, the inhibition result in assay [1], in assay [2] and in assay [3] was “inactive” throughout.

Consider `O=C(O)CCCCNC(=O)[C@H](CCCCN1C(=O)c2ccccc2C1=O)NC(=O)CI`, for which the minimum inhibitory concentration (MIC) with Staphylococcus aureus and in the assay with Escherichia coli was more than 500 µg/mL throughout. Moreover, the inhibition entry in assay [1], in assay [2] and in assay [3] was “inactive” each time.

Take `C[C@@H](NC(=O)[C@H](CCCCN1C(=O)c2ccccc2C1=O)NC(=O)CI)C(=O)N[C@H](CCC(=O)OC(C)(C)C)C(=O)OC(C)(C)C`: the minimal inhibitory concentration (MIC) with Staphylococcus aureus is 62 µg/mL (≈ 81.9 µM); in the assay on Escherichia coli, more than 500 µg/mL. The inhibition entry in assay [1], in assay [2] and in assay [3] was “inactive” throughout.

On to `C[C@@H](NC(=O)CI)C(=O)N[C@H](C)C(=O)OCc1ccccc1`, for which the MIC in the assay with Staphylococcus aureus was 7.5 µg/mL (≈ 17.9 µM); in the assay with Escherichia coli, more than 500 µg/mL. In addition, the inhibition entry in assay [1], in assay [2] and in assay [3] was “inactive” throughout.

In the case of `C[C@@H](NC(=O)[C@H](CCCCNC(=O)OC(C)(C)C)NC(=O)CI)C(=O)N[C@H](C)C(=O)OC(C)(C)C`, the MIC in the assay on Staphylococcus aureus was 250 µg/mL (≈ 408 µM); in the assay on Escherichia coli, 500 µg/mL (≈ 816 µM). Also, the inhibition entry in assay [1], in assay [2] and in assay [3] was “inactive” throughout.

Consider `COC(=O)CCCCNC(=O)CI`, for which the MIC in the assay with Staphylococcus aureus was determined as 3.7 µg/mL (≈ 12.4 µM); in the assay on Escherichia coli, 7.5 µg/mL (≈ 25.1 µM). Besides, the inhibition result in assay [1], in assay [2] and in assay [3] was “inactive” each time.

Turning to `C[C@@H](NC(=O)CBr)C(=O)N[C@H](C)C(=O)OC(C)(C)C`, the minimum inhibitory concentration (MIC) with Staphylococcus aureus was 62 µg/mL (≈ 184 µM); in the assay on Escherichia coli it was more than 500 µg/mL. Besides, the inhibition result in assay [1], in assay [2] and in assay [3] was “inactive” in each case.

Consider `O=C(CI)NCCCCC(=O)OCc1ccccc1`, for which the minimal inhibitory concentration (MIC) with Staphylococcus aureus is less than 0.4 µg/mL; in the assay with Escherichia coli it was 62 µg/mL (≈ 165 µM). Moreover, the inhibition entry in assay [1], in assay [2] and in assay [3] was “inactive” throughout.

Turning to `C[C@@H](NC(=O)[C@@H](C)NC(=O)[C@H](CCCCN)NC(=O)CI)C(=O)O.O=C(O)C(F)(F)F`, the minimum inhibitory concentration (MIC) with Staphylococcus aureus and in the assay on Escherichia coli was more than 500 µg/mL each time. The inhibition entry in assay [1], in assay [2] and in assay [3] was “inactive” each time.

`C[C@@H](NC(=O)[C@H](CCCCNC(=O)CI)NC(=O)OC(C)(C)C)C(=O)N[C@H](C)C(=O)OC(C)(C)C`: the minimal inhibitory concentration (MIC) in the assay with Staphylococcus aureus was 125 µg/mL (≈ 204 µM); with Escherichia coli it was more than 500 µg/mL. Besides, the inhibition entry in assay [1], in assay [2] and in assay [3] was “inactive” each time.

For `C[C@@H](NC(=O)[C@@H](C)NC(=O)[C@@H](N)CCCCNC(=O)CI)C(=O)O.O=C(O)C(F)(F)F`, the values for the MIC in the assay on Staphylococcus aureus and in the assay on Escherichia coli were 500 µg/mL and more than 500 µg/mL, respectively. For the same compound, the inhibition entry in assay [1], in assay [2] and in assay [3] was “inactive” throughout.

With `CC(C)(C)OC(=O)CCCCNC(=O)[C@H](CCCCN1C(=O)c2ccccc2C1=O)NC(=O)CI.O`, the minimal inhibitory concentration (MIC) with Staphylococcus aureus and with Escherichia coli was more than 500 µg/mL each time. Also, the inhibition result in assay [1], in assay [2] and in assay [3] was “inactive” each time.

Take `O=C(CI)NCC(=O)NCC(=O)OCc1ccccc1`: the minimal inhibitory concentration (MIC) with Staphylococcus aureus worked out at 0.9 µg/mL (≈ 2.31 µM); with Escherichia coli, 62 µg/mL (≈ 159 µM). For the same compound, the inhibition entry in assay [1], in assay [2] and in assay [3] was “inactive” in each case.

Consider `C[C@@H](NC(=O)[C@@H](C)NC(=O)CI)C(=O)O`, for which the MIC was 500 µg/mL (≈ 1520 µM) with Staphylococcus aureus and more than 500 µg/mL with Escherichia coli. In addition, the inhibition entry in assay [1], in assay [2] and in assay [3] was “inactive” each time.

Turning to `C[C@@H](NC(=O)[C@H](CCCCN)NC(=O)CI)C(=O)O.O=C(O)C(F)(F)F`, the minimal inhibitory concentration (MIC) with Staphylococcus aureus and in the assay on Escherichia coli was more than 500 µg/mL each time. In addition, the inhibition result in assay [1], in assay [2] and in assay [3] was “inactive” in each case.

As for `O=C(CI)NCC(=O)OCc1ccccc1`, the values for the MIC with Staphylococcus aureus and in the assay on Escherichia coli were 7.5 µg/mL (≈ 22.5 µM) and 125 µg/mL (≈ 375 µM), respectively. Moreover, the inhibition entry in assay [1], in assay [2] and in assay [3] was “inactive” throughout.

For `C[C@@H](NC(=O)CI)C(=O)N[C@H](C)C(=O)OC(C)(C)C`, the MIC with Staphylococcus aureus is 31 µg/mL (≈ 80.7 µM); with Escherichia coli, more than 500 µg/mL. The inhibition entry in assay [1], in assay [2] and in assay [3] was “inactive” each time.

In the case of `C[C@@H](NC(=O)[C@H](CCCCNC(=O)OC(C)(C)C)NC(=O)CBr)C(=O)OC(C)(C)C`, the minimum inhibitory concentration (MIC) in the assay with Staphylococcus aureus is 62 µg/mL (≈ 125 µM); in the assay on Escherichia coli, more than 500 µg/mL. Further, the inhibition entry in assay [1], in assay [2] and in assay [3] was “inactive” throughout.

In the case of `O=C(O)CCCCNC(=O)CI`, the figures for the MIC in the assay with Staphylococcus aureus and in the assay on Escherichia coli were 125 µg/mL (≈ 438 µM) and 500 µg/mL (≈ 1750 µM), respectively. In addition, the inhibition entry in assay [1], in assay [2] and in assay [3] was “inactive” each time.

For `C[C@@H](NC(=O)[C@@H](C)NC(=O)[C@H](CCCCN1C(=O)c2ccccc2C1=O)NC(=O)CI)C(=O)O`, the MIC with Staphylococcus aureus was 500 µg/mL (≈ 853 µM); in the assay with Escherichia coli, more than 500 µg/mL. Also, the inhibition result in assay [1], in assay [2] and in assay [3] was “inactive” each time.

Take `C[C@@H](NC(=O)[C@H](CCCCNC(=O)OC(C)(C)C)NC(=O)CBr)C(=O)N[C@H](C)C(=O)OC(C)(C)C`: the MIC with Staphylococcus aureus and in the assay on Escherichia coli was 500 µg/mL (≈ 884 µM) each time. Besides, the inhibition entry in assay [1], in assay [2] and in assay [3] was “inactive” in each case.

Take `C[C@@H](NC(=O)[C@H](CCCCN1C(=O)c2ccccc2C1=O)NC(=O)CI)C(=O)N[C@H](CCC(=O)O)C(=O)O`: the results for the MIC in the assay on Staphylococcus aureus and in the assay with Escherichia coli were 250 µg/mL (≈ 388 µM) and more than 500 µg/mL, respectively. In addition, the inhibition entry in assay [1], in assay [2] and in assay [3] was “inactive” in each case.

With `C[C@@H](NC(=O)[C@H](CCCCN1C(=O)c2ccccc2C1=O)NC(=O)CI)C(=O)N[C@H](C)C(=O)OC(C)(C)C`, the MIC was 62 µg/mL (≈ 96.5 µM) in the assay with Staphylococcus aureus and more than 500 µg/mL in the assay with Escherichia coli. Also, the inhibition entry in assay [1], in assay [2] and in assay [3] was “inactive” in each case.

`C[C@@H](NC(=O)[C@H](CCCCN)NC(=O)CBr)C(=O)O.O=C(O)C(F)(F)F`: the MIC in the assay on Staphylococcus aureus and with Escherichia coli was more than 500 µg/mL throughout. The inhibition result in assay [1], in assay [2] and in assay [3] was “inactive” each time.

Turning to `C[C@@H](NC(=O)[C@@H](C)NC(=O)CBr)C(=O)O`, the minimal inhibitory concentration (MIC) was 500 µg/mL (≈ 1780 µM) in the assay on Staphylococcus aureus and more than 500 µg/mL with Escherichia coli. The inhibition entry in assay [1], in assay [2] and in assay [3] was “inactive” each time.

For `C[C@@H](NC(=O)[C@H](CCCCN1C(=O)CCC1=O)NC(=O)CI)C(=O)N[C@H](C)C(=O)OC(C)(C)C`, the MIC with Staphylococcus aureus and in the assay with Escherichia coli was more than 500 µg/mL each time. Moreover, the inhibition entry in assay [1], in assay [2] and in assay [3] was “inactive” throughout.

As for `O=C(CI)NCCC(=O)OCc1ccccc1`, the figures for the MIC in the assay with Staphylococcus aureus and in the assay on Escherichia coli were 7.5 µg/mL (≈ 21.6 µM) and 500 µg/mL (≈ 1440 µM), respectively. For the same compound, the inhibition result in assay [1], in assay [2] and in assay [3] was “inactive” each time.

As to `C[C@@H](NC(=O)[C@@H](C)NC(=O)[C@H](CCCCN)NC(=O)CBr)C(=O)O.O=C(O)C(F)(F)F`, the minimal inhibitory concentration (MIC) in the assay on Staphylococcus aureus and with Escherichia coli was more than 500 µg/mL throughout. Further, the inhibition result in assay [1], in assay [2] and in assay [3] was “inactive” each time.

With `C[C@@H](NC(=O)[C@H](CCCCNC(=O)OC(C)(C)C)NC(=O)CI)C(=O)OC(C)(C)C`, the MIC in the assay on Staphylococcus aureus is 15 µg/mL (≈ 27.7 µM); with Escherichia coli, more than 500 µg/mL. Also, the inhibition result in assay [1], in assay [2] and in assay [3] was “inactive” throughout.
